In ChEMBL document CHEMBL1121364, “Nucleoside conjugates as potential antitumor agents. 3. Synthesis and antitumor activity of 1-(beta-D-arabinofuranosyl)cytosine conjugates of corticosteroids” (1980):

What was measured:
L1210 [1] = assay: Antitumor activity in the mice with intraperitoneal implanted L1210 lymphoid leukemia at the dose 25 mg/kg/day x 5 was determined as percentage increase in the life span as compared with control tumor bearers; format: functional; conditions: Mus musculus, L1210, ip
Summary of the method: (§1)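 Female C3D2F1/J mice (C3H/HeJ × DBA/2J), groups of six to eight, average weight 25 g. Each mouse got 1 × 10^6 L1210 ascites cells ip, taken from DBA/2Ha donor mice bearing 3-5 day tumors. Compound was dissolved in 0.154 N NaOH and neutralized with 0.154 N HCl (final 0.9% NaCl). Dosed ip daily ×5, starting 24 h after implant. Recorded body weight change on day 8, survival range, median survival and 30-day survivors. ILS = (T/C − 1) × 100.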

L1210 [2] = assay: Antitumor activity in mice with intraperitoneal implanted L1210 lymphoid leukemia at the dose 50 mg/kg/day x 5 was determined as weight change (g/mouse) on 8th day; format: functional
Summary of the method: (§2)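 C3D2F1/J female mice (C3H/HeJ × DBA/2J), groups of six to eight, average 25 g, inoculated ip with 1 × 10^6 L1210 ascites cells taken from DBA/2Ha donor mice carrying 3-5 day tumors. Compound dissolved in 0.154 N NaOH, then neutralized with 0.154 N HCl to give 0.9% NaCl. Given ip daily for 5 consecutive days starting 24 h after implantation. Body weight change per mouse recorded on day 8.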

L1210 [3] = assay: Antitumor activity in the mice with intraperitoneal implanted L1210 lymphoid leukemia at the dose of 25 mg/kg/day x 5 was determined as mean survival of treated group compared to untreated; 11.5/9; format: functional, Mus musculus
Summary of the method: (§3)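 C3D2F1/J female mice (C3H/HeJ female × DBA/2J male), groups of six to eight, average weight 25 g. Inoculated ip with 1 × 10^6 L1210 ascites cells taken from DBA/2Ha donor mice bearing 3-5 day old tumors. Compounds were dissolved in 0.154 N NaOH, neutralized with 0.154 N HCl (final 0.9% NaCl), and given ip daily for 5 days from 24 h post-implant. Median survival T/C; ILS = (T/C − 1) × 100; 30-day survivors counted.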

L1210 [4] = assay: Antitumor activity in the mice with intraperitoneal implanted L1210 lymphoid leukemia at the dose 50 mg/kg/day x 5 was determined as percentage increase in the life span as compared with control tumor bearers; format: functional; conditions: Mus musculus, L1210, ip; summary of the method: as §3
L1210 [5] = assay: Antitumor activity in the mice with intraperitoneal implanted L1210 lymphoid leukemia at the dose 50 mg/kg/day x 5 was determined and number of animals survived on 30 th day were reported; 0/8; format: functional, Mus musculus; summary of the method: as §1
L1210 [6] = assay: Antitumor activity in the mice with intraperitoneal implanted L1210 lymphoid leukemia at the dose of 50 mg/kg/day x 5 was determined as mean survival of treated group compared to untreated; 13.5/9; format: functional, Mus musculus; summary of the method: as §3
L1210 [7] = assay: Antitumor activity in mice with intraperitoneal implanted L1210 lymphoid leukemia at the dose 100 mg/kg/day x 5 was determined as weight change (g/mouse) on 8th day; format: functional; summary of the method: as §2
L1210 [8] = assay: Antitumor activity in mice with intraperitoneal implanted L1210 lymphoid leukemia at the dose 25 mg/kg/day x 5 was determined as weight change (g/mouse) on 8th day; format: functional; summary of the method: as §2
L1210 [9] = assay: Antitumor activity in the mice with intraperitoneal implanted L1210 lymphoid leukemia at the dose 25 mg/kg/day x 5 was determined as Survival time in days; Range is 7-15 days; format: functional, Mus musculus; summary of the method: as §1
L1210 [10] = assay: Antitumor activity in the mice with intraperitoneal implanted L1210 lymphoid leukemia at the dose 25 mg/kg/day x 5 was determined and number of animals survived on 30 th day were reported; 0/8; format: functional, Mus musculus; summary of the method: as §1
L1210 [11] = assay: Antitumor activity in the mice with intraperitoneal implanted L1210 lymphoid leukemia at the dose 100 mg/kg/day x 5 was determined as Survival time in days; Range is 8-13 days; format: functional, Mus musculus; summary of the method: as §1
L1210 [12] = assay: In Vitro evaluation for the antiproliferative activity by observing the growth inhibition of L1210 lymphoid leukemia cells in culture at 72 hour; format: functional, Mus musculus
Summary of the method: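 Growth of L1210 lymphoid leukemia cells in culture measured by Trypan blue exclusion of viable cells after 72 h of drug exposure. ED50 is the concentration giving 50% growth inhibition. In some runs the compound was first preincubated in medium at 37 °C for 24 or 48 h before the assay.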

L1210 [13] = assay: Antitumor activity in the mice with intraperitoneal implanted L1210 lymphoid leukemia at the dose 100 mg/kg/day x 5 was determined and number of animals survived on 30 th day were reported; 0/8; format: functional, Mus musculus; summary of the method: as §1
L1210 [14] = assay: Antitumor activity in the mice with intraperitoneal implanted L1210 lymphoid leukemia at the dose 50 mg/kg/day x 5 was determined as Survival time in days; Range is 10-17 days; format: functional, Mus musculus; summary of the method: as §1
L1210 [15] = assay: Antitumor activity in the mice with intraperitoneal implanted L1210 lymphoid leukemia at the dose of 100 mg/kg/day x 5 was determined as mean survival of treated group compared to untreated; 9.5/9; format: functional, Mus musculus; summary of the method: as §3
L1210 [16] = assay: Antitumor activity in the mice with intraperitoneal implanted L1210 lymphoid leukemia at the dose 100 mg/kg/day x 5 was determined as percentage increase in the life span as compared with control tumor bearers; format: functional; conditions: Mus musculus, L1210, ip; summary of the method: as §1
L1210 [17] = assay: Antitumor activity in mice with intraperitoneal implanted L1210 lymphoid leukemia at the dose 75 mg/kg/day x 5 was determined as weight change (g/mouse) on 8th day; format: functional; summary of the method: as §2
L1210 [18] = assay: Antitumor activity in the mice with intraperitoneal implanted L1210 lymphoid leukemia at the dose of 50 mg/kg/day x 5 was determined as mean survival of treated group compared to untreated; 24/8; format: functional, Mus musculus
L1210 [19] = assay: Antitumor activity in the mice with intraperitoneal implanted L1210 lymphoid leukemia at the dose 75 mg/kg/day x 5 was determined as Survival time in days; Range is 12-21 days; format: functional, Mus musculus; summary of the method: as §3
L1210 [20] = assay: Antitumor activity in the mice with intraperitoneal implanted L1210 lymphoid leukemia at the dose 25 mg/kg/day x 5 was determined as Survival time in days; Range is 14-18 days; format: functional, Mus musculus; summary of the method: as §1
L1210 [21] = assay: Antitumor activity in the mice with intraperitoneal implanted L1210 lymphoid leukemia at the dose 75 mg/kg/day x 5 was determined as percentage increase in the life span as compared with control tumor bearers; format: functional; conditions: Mus musculus, L1210, ip; summary of the method: as §3
L1210 [22] = assay: Antitumor activity in the mice with intraperitoneal implanted L1210 lymphoid leukemia at the dose 50 mg/kg/day x 5 was determined as Survival time in days; Range is 15-42 days; format: functional, Mus musculus; summary of the method: as §1
L1210 [23] = assay: Antitumor activity in the mice with intraperitoneal implanted L1210 lymphoid leukemia at the dose of 25 mg/kg/day x 5 was determined as mean survival of treated group compared to untreated; 16.5/8.5; format: functional, Mus musculus; summary of the method: as §3
L1210 [24] = assay: Antitumor activity in the mice with intraperitoneal implanted L1210 lymphoid leukemia at the dose 75 mg/kg/day x 5 was determined and number of animals survived on 30 th day were reported; 0/8; format: functional, Mus musculus; summary of the method: as §3
L1210 [25] = assay: Antitumor activity in the mice with intraperitoneal implanted L1210 lymphoid leukemia at the dose 50 mg/kg/day x 5 was determined and number of animals survived on 30 th day were reported; 2/8; format: functional, Mus musculus; summary of the method: as §1
L1210 [26] = assay: Antitumor activity in the mice with intraperitoneal implanted L1210 lymphoid leukemia at the dose of 75 mg/kg/day x 5 was determined as mean survival of treated group compared to untreated; 17/8.5; format: functional, Mus musculus

**Q.** Which results are given for `C[C@@H]1C[C@H]2[C@@H]3CCC4=CC(=O)C=C[C@]4(C)[C@@]3(F)[C@@H](O)C[C@]2(C)[C@@]1(O)C(=O)COP(=O)(O)OC[C@H]1O[C@@H](n2ccc(N)nc2=O)[C@@H](O)[C@@H]1O`?
**A.** ILS at 25 mg/kg/day (L1210 [1]): 28%; Weight change (L1210 [2]): -1.05 g mouse-1; T/C (L1210 [3]): 11.5; ILS at 50 mg/kg/day (L1210 [4]): 50%; Survivors (L1210 [5]): 0; T/C (L1210 [6]): 13.5; Weight change (L1210 [7]): -2.02 g mouse-1; Weight change (L1210 [8]): -1.25 g mouse-1; Survival time (L1210 [9]): 7 days; Survivors (L1210 [10]): 0; Survival time (L1210 [11]): 8 days; ED 50 (L1210 [12]): 80 nM; Survivors (L1210 [13]): 0; Survival time (L1210 [14]): 10 days; T/C (L1210 [15]): 9.5; ILS at 100 mg/kg/day (L1210 [16]): 6%

**Q.** Which ILS at 25 mg/kg/day (L1210 [1]) does the source give for `C[C@]12C[C@H](O)[C@H]3[C@@H](CCC4=CC(=O)CC[C@@]43C)[C@@H]1CC[C@@H]2C(=O)COP(=O)(O)OC[C@H]1O[C@@H](n2ccc(N)nc2=O)[C@@H](O)[C@@H]1O` here?
**A.** 94%

**Q.** What about the Weight change (L1210 [2]) of the same compound?
**A.** -1.24 g mouse-1

**Q.** What about the ILS at 50 mg/kg/day (L1210 [4]) of the same compound?
**A.** 200%

**Q.** And the Weight change (L1210 [17])?
**A.** -0.59 g mouse-1

**Q.** What about the T/C (L1210 [18]) of the same compound?
**A.** 24

**Q.** What about the Survival time (L1210 [19]) of the same compound?
**A.** 12 days

**Q.** And the Survival time (L1210 [20])?
**A.** 14 days

**Q.** What about the Weight change (L1210 [8]) of the same compound?
**A.** 0.06 g mouse-1

**Q.** What about the ILS at 75 mg/kg/day (L1210 [21]) of the same compound?
**A.** 100%

**Q.** And the Survival time (L1210 [22])?
**A.** 15 days

**Q.** And the Survivors (L1210 [10])?
**A.** 0

**Q.** What about the T/C (L1210 [23]) of the same compound?
**A.** 16.5

**Q.** What about the “ED 50” value (L1210 [12]) of the same compound?
**A.** 90 nM

**Q.** What about the Survivors (L1210 [24]) of the same compound?
**A.** 0

**Q.** And the Survivors (L1210 [25])?
**A.** 2

**Q.** What about the T/C (L1210 [26]) of the same compound?
**A.** 17
